# Source: ChEMBL document CHEMBL1124127, “Central dopaminergic and 5-hydroxytryptaminergic effects of C3-methylated derivatives of 8-hydroxy-2-(di-n-propylamino)tetralin” (J Med Chem, 1988)
# How the values were obtained:
# [1] = tested on: Rattus norvegicus; test: Effect on in vivo accumulation of dopamine(DA) was measured in rat limbic system at 48(Micromol/kg) dose; assay type: functional
# In short: (§1)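 Non-reserpinized rats got the test drug sc in the neck (5 mL/kg) 60 min before death, and NSD 1015 (573 µmol/kg ip) 30 min before death. After decapitation, the limbic system was dissected on ice, frozen and homogenized in 0.1 M perchloric acid with α-methyl-DOPA internal standard. DA was measured by ion-pair reversed-phase HPLC with electrochemical detection. Data are mean ± SEM (controls n=17-19, treated 3-7), analysed by ANOVA/Dunnett.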
# [2] = tested on: Rattus norvegicus; test: Effect on in vivo accumulation of DOPA was measured in rat corpus striatum at 48(Micromol/kg) dose; assay type: functional
# In short: (§2)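 Rats not pretreated with reserpine received test drug (hydrochloride or hydrobromide salt) sc in the neck region 60 min before death. NSD 1015 decarboxylase inhibitor (100 mg/kg, i.e., 573 μmol/kg, ip) was given 30 min before decapitation. Brain was dissected on ice. Tissue was homogenized in 0.1 M perchloric acid with α-methyl-DOPA internal standard. Analytes were quantified by ion-pair reversed-phase HPLC-electrochemical detection. Values are means ± SEM, n = 3-7 per treated group.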
# [3] = tested on: Rattus norvegicus; test: Effect on in vivo accumulation of 5-HTP was measured in rat limbic system at 48(Micromol/kg) dose; assay type: functional; in short: as §2
# [4] = tested on: Rattus norvegicus; test: Effect on in vivo accumulation of 5-HTP was measured in rat corpus striatum at 48(umol/kg) dose; assay type: functional; in short: as §2
# [5] = tested on: Rattus norvegicus; test: Effect on in vivo accumulation of DOPA was measured in rat limbic system at 48(Micromol/kg) dose; assay type: functional; in short: as §2
# [6] = tested on: Rattus norvegicus; test: Effect on in vivo accumulation of […] was measured in rat corpus striatum at 48(Micromol/kg) dose; assay type: functional; in short: as §2
# [7] = tested on: Rattus norvegicus; test: Effect on in vivo accumulation of 5-HTP was measured in rat limbic system at 50(Micromol/kg) dose; assay type: functional; in short: as §2
# [8] = tested on: Rattus norvegicus; test: Effect on in vivo accumulation of DOPA was measured in rat corpus striatum at 50(Micromol/kg) dose; assay type: functional; in short: as §2
# [9] = tested on: Rattus norvegicus; test: Effect on in vivo accumulation of DOPA was measured in rat limbic system at 50(Micromol/kg) dose; assay type: functional; in short: as §2
# [10] = tested on: Rattus norvegicus; test: Effect on in vivo accumulation of dopamine(DA) was measured in rat limbic system at 50(Micromol/kg) dose; assay type: functional; in short: as §1
# [11] = tested on: Rattus norvegicus; test: Effect on in vivo accumulation of 5-HTP was measured in rat corpus striatum at 50(umol/kg) dose; assay type: functional; in short: as §2
# [12] = tested on: Rattus norvegicus; test: Effect on in vivo accumulation of […] was measured in rat corpus striatum at 50(Micromol/kg) dose; assay type: functional; in short: as §2
# [13] = target: T1, 5-hydroxytryptamine receptor 1A (Rattus norvegicus, UniProt P19327); test: (§3) In vitro Inhibitory activity tested at 5-hydroxytryptamine 1A receptor binding site in rat; assay type: functional
# T1 sequence (P19327 whole entry): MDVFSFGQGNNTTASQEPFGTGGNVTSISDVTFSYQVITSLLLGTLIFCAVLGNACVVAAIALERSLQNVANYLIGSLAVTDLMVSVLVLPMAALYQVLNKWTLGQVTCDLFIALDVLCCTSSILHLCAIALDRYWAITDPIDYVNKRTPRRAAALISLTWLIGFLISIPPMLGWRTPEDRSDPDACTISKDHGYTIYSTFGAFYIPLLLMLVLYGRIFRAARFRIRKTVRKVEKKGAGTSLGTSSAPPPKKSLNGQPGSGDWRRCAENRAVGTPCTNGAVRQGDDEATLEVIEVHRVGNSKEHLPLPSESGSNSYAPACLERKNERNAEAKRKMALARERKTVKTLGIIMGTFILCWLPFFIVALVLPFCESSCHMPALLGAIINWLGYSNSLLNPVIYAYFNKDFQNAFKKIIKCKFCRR
# In short: (§4)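 Competition binding used rat brain membranes washed in 50 mM Tris-HCl pH 7.4, preincubated 10 min at 37 °C to remove 5-HT, and used at 10 mg wet tissue/mL. Assay: 1 nM [3H]-8-OH-DPAT, 3 mM CaCl2, 100 µM pargyline, 15 min at 37 °C, then filtration on PEI-treated filters. Nonspecific binding was set with 10 µM 5-HT. IC50 came from four-parameter logistic regression, mean ± SEM of N experiments.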
# [14] = tested on: Rattus norvegicus; test: Effect on in vivo accumulation of dopamine(DA) was measured in rat limbic system at 66(Micromol/kg) dose; assay type: functional; in short: as §1
# [15] = tested on: Rattus norvegicus; test: Effect on in vivo accumulation of DOPA was measured in rat corpus striatum at 66(Micromol/kg) dose; assay type: functional; in short: as §2
# [16] = tested on: Rattus norvegicus; test: Effect on in vivo accumulation of 5-HTP was measured in rat corpus striatum at 66(umol/kg) dose; assay type: functional; in short: as §2
# [17] = tested on: Rattus norvegicus; test: Effect on in vivo accumulation of 5-HTP was measured in rat limbic system at 66(Micromol/kg) dose; assay type: functional; in short: as §2
# [18] = tested on: Rattus norvegicus; test: Effect on in vivo accumulation of […] was measured in rat corpus striatum at 66(Micromol/kg) dose; assay type: functional; in short: as §2
# [19] = tested on: Rattus norvegicus; test: Effect on in vivo accumulation of DOPA was measured in rat limbic system at 66(Micromol/kg) dose; assay type: functional; in short: as §2
# [20] = tested on: Rattus norvegicus; test: Effect on in vivo accumulation of DOPA was measured in rat limbic system at 59(Micromol/kg) dose; assay type: functional; in short: as §2
# [21] = tested on: Rattus norvegicus; test: Effect on in vivo accumulation of DOPA was measured in rat corpus striatum at 59(Micromol/kg) dose; assay type: functional; in short: as §2
# [22] = tested on: Rattus norvegicus; test: Effect on in vivo accumulation of dopamine(DA) was measured in rat limbic system at 59(Micromol/kg) dose; assay type: functional; in short: as §1
# [23] = tested on: Rattus norvegicus; test: Effect on in vivo accumulation of 5-HTP was measured in rat corpus striatum at 59(umol/kg) dose; assay type: functional; in short: as §2
# [24] = tested on: Rattus norvegicus; test: Effect on in vivo accumulation of […] was measured in rat corpus striatum at 59(Micromol/kg) dose; assay type: functional; in short: as §2
# [25] = tested on: Rattus norvegicus; test: Effect on in vivo accumulation of 5-HTP was measured in rat limbic system at 59(Micromol/kg) dose; assay type: functional; in short: as §2
# [26] = target: T1, 5-hydroxytryptamine receptor 1A; test: as §3; in short: as §4
compound,measurement,setting,value
CCCN(CCC)[C@H]1Cc2c(cccc2OC)C[C@@H]1C (racemic),Activity,[1],1225 ng/g
same,Activity,[2],979 ng/g
same,Activity,[3],145 ng/g
same,Activity,[4],<61.3 ng/g
same,Activity,[5],389 ng/g
same,Activity,[6],5833 ng/g
CCCN(CCC)[C@H]1Cc2c(O)cccc2C[C@H]1C (racemic) [listing 1 of 2 here],Activity,[7],138 ng/g
same,Activity,[8],1059 ng/g
same,Activity,[9],436 ng/g
same,Activity,[10],<678 ng/g
same,Activity,[11],<57.8 ng/g
same,Activity,[12],<2935 ng/g
same,IC50,[13],0.774 µM
CCCN(CCC)[C@H]1Cc2c(cccc2OC)C[C@H]1C (racemic),Activity,[1],1342 ng/g
same,Activity,[2],1078 ng/g
same,Activity,[3],141 ng/g
same,Activity,[4],88.8 ng/g
same,Activity,[5],414 ng/g
same,Activity,[6],6465 ng/g
CCCN(CCC)[C@H]1Cc2c(O)cccc2CC1(C)C (racemic),Activity,[1],1125 ng/g
same,Activity,[2],982 ng/g
same,Activity,[3],158 ng/g
same,Activity,[4],90 ng/g
same,Activity,[5],362 ng/g
same,Activity,[6],5417 ng/g
COc1cccc2c1C[C@H](N)[C@@H](C)C2 (racemic),Activity,[14],1243 ng/g
same,Activity,[15],<823 ng/g
same,Activity,[16],90.2 ng/g
same,Activity,[17],<106 ng/g
same,Activity,[18],<6863 ng/g
same,Activity,[19],356 ng/g
CCCN[C@H]1Cc2c(O)cccc2C[C@@H]1C (racemic),Activity,[20],400 ng/g
same,Activity,[21],1047 ng/g
same,Activity,[22],1215 ng/g
same,Activity,[23],101 ng/g
same,Activity,[24],5877 ng/g
same,Activity,[25],155 ng/g
CCCN[C@H]1Cc2c(O)cccc2C[C@H]1C (racemic),Activity,[20],<283 ng/g
same,Activity,[21],<633 ng/g
same,Activity,[22],1058 ng/g
same,Activity,[23],69 ng/g
same,Activity,[24],4530 ng/g
same,Activity,[25],<98.1 ng/g
CCCN(CCC)[C@H]1Cc2c(O)cccc2C[C@H]1C (racemic) [listing 2 of 2 here],IC50,[26],0.774 µM
CCCN(CCC)[C@H]1Cc2c(O)cccc2C[C@@H]1C (racemic; form 1),IC50,[26],0.129 µM
CCCN(CCC)[C@H]1Cc2c(O)cccc2C[C@@H]1C (racemic; form 2),Activity,[7],<79.3 ng/g
same,Activity,[8],792 ng/g
same,Activity,[9],348 ng/g
same,Activity,[10],<775 ng/g
same,IC50,[26],0.129 µM
same,Activity,[11],<27.1 ng/g
same,Activity,[12],<3871 ng/g
